Reference: ChEMBL document CHEMBL2321743, “Novel hybrid-type antimicrobial agents targeting the switch region of bacterial RNA polymerase” (ACS Med Chem Lett, 2013)
pIC50: −log10 of the molar value. Values after ≈ are worked out from the molar mass of the structure shown. Active and inactive are the calls of the source. The rule behind the calls is not given here.

Assays:
Bacillus spizizenii [1] = assay: Antibacterial activity against Bacillus subtilis ATCC 6633 at 30 ug/disk after 12 hrs by paper disk diffusion assay; assay type: functional; details: for zone of inhibition at 30 µg/disc: ATCC 6633, 12 h, read-out: DIZ
In short: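 Test compounds dissolved in MeOH and applied to paper disks at 30 μg/disk against Bacillus subtilis. Read-out is the diameter of the zone of complete growth inhibition.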

[2] = Inhibition of Escherichia coli RNA polymerase after 1 hr by fluorescence assay
In short: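 Assay uses E. coli RNA polymerase. IC50 is taken from three independent dose–response curves, each point measured in duplicate, and reported as mean ± SEM.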

Serratia marcescens = assay: Antibacterial activity against Serratia marcescens ATCC 13880 after 24 hrs by broth microdilution method; assay type: functional; details: ATCC 13880, 24 h
Pseudomonas aeruginosa = assay: Antibacterial activity against Pseudomonas aeruginosa ATCC 27853 after 24 hrs by broth microdilution method; assay type: functional; details: ATCC 27853, 24 h
Enterococcus faecalis = assay: Antibacterial activity against Enterococcus faecalis ATCC 29212 after 24 hrs by broth microdilution method; assay type: functional; details: ATCC 29212, 24 h
Bacillus spizizenii [3] = assay: Antibacterial activity against Bacillus subtilis ATCC 6633 after 24 hrs by broth microdilution method; assay type: functional; details: ATCC 6633, 24 h
Micrococcus luteus = assay: Antibacterial activity against Micrococcus luteus ATCC 9341 after 24 hrs by broth microdilution method; assay type: functional; details: ATCC 9341, 24 h
Candida albicans = assay: Antifungal activity against Candida albicans ATCC 10231 after 48 hrs by broth microdilution method; assay type: functional; details: ATCC 10231, 48 h
Escherichia coli = assay: Antibacterial activity against Escherichia coli ATCC 25922 after 24 hrs by broth microdilution method; assay type: functional; details: ATCC 25922, 24 h
Staphylococcus aureus = assay: Antibacterial activity against Staphylococcus aureus ATCC 29213 after 24 hrs by broth microdilution method; assay type: functional; details: ATCC 29213, 24 h

O=C(CCCCCCCO)Nc1c2sscc-2[nH]c1=O
zone of inhibition at 30 µg/disc (Bacillus spizizenii [1]): 9 mm

CCC(=O)c1c(O)cc(CCCC(=O)Nc2c3sscc-3[nH]c2=O)oc1=O
diameter of the inhibition zone (DIZ) (Bacillus spizizenii [1]): inactive

CCC(=O)c1c(O)cc(C)oc1=O
diameter of the inhibition zone (DIZ) (Bacillus spizizenii [1]): inactive

C=CCCCC(=O)c1c(O)cc(C)oc1=O
zone of inhibition at 30 µg/disc (Bacillus spizizenii [1]): 9 mm

CCCCCCCCC(=O)c1c(O)cc(C)oc1=O
pIC50 [2]: < 2.70
MIC (Serratia marcescens): 128 µg/mL (≈ 481 µM)
MIC (Pseudomonas aeruginosa): 128 µg/mL (≈ 481 µM)
MIC (Enterococcus faecalis): 4 µg/mL (≈ 15 µM)
MIC (Bacillus spizizenii [3]): 8 µg/mL (≈ 30 µM)
MIC (Micrococcus luteus): 2 µg/mL (≈ 7.51 µM)
MIC (Candida albicans): 64 µg/mL (≈ 240 µM)
MIC (Escherichia coli): 128 µg/mL (≈ 481 µM)
MIC (Staphylococcus aureus): 8 µg/mL (≈ 30 µM)
zone of inhibition at 30 µg/disc (Bacillus spizizenii [1]): 12 mm

C=CCCCc1cc(O)c(C(=O)CCCCCCC(=O)Nc2c3sscc-3[nH]c2=O)c(=O)o1
zone of inhibition at 30 µg/disc (Bacillus spizizenii [1]): 10 mm

Cc1cc(O)c(C(=O)CCCCCCC(=O)Nc2c3sscc-3[nH]c2=O)c(=O)o1
zone of inhibition at 30 µg/disc (Bacillus spizizenii [1]): 11 mm

CCCCCCCCC(=O)c1c(O)cc(CCCCCC(=O)Nc2c3sscc-3[nH]c2=O)oc1=O
zone of inhibition at 30 µg/disc (Bacillus spizizenii [1]): 9 mm

CCCC/C(C)=C/C=C(\C)C(=O)c1c(O)cc([C@H](C)CC/C=C/NC(=O)OC)oc1=O [MYXOPYRONIN B]
pIC50 [2]: 4.62

Cc1cc(O)c(C(=O)CCCCCCC(=O)NC2=C3SS(=O)(=O)C=C3NC2=O)c(=O)o1
diameter of the inhibition zone (DIZ) (Bacillus spizizenii [1]): inactive

Cc1cc(O)c(C(=O)CCCCCCCC(=O)Nc2c3sscc-3[nH]c2=O)c(=O)o1
pIC50 [2]: 4.85
MIC (Serratia marcescens): ≥ 256 µg/mL
MIC (Pseudomonas aeruginosa): 128 µg/mL (≈ 284 µM)
MIC (Enterococcus faecalis): 4 µg/mL (≈ 8.88 µM)
MIC (Bacillus spizizenii [3]): 16 µg/mL (≈ 35.5 µM)
MIC (Micrococcus luteus): 1 µg/mL (≈ 2.22 µM)
MIC (Candida albicans): ≥ 256 µg/mL
MIC (Escherichia coli): ≥ 256 µg/mL
MIC (Staphylococcus aureus): 4 µg/mL (≈ 8.88 µM)
zone of inhibition at 30 µg/disc (Bacillus spizizenii [1]): 15 mm

CCCCCCCCC(=O)c1c(O)cc(CCCCCC(=O)O)oc1=O
diameter of the inhibition zone (DIZ) (Bacillus spizizenii [1]): Active

CO[C@H]1/C=C/O[C@@]2(C)Oc3c(C)c(O)c4c(O)c(c(/C=N/N5CCN(C)CC5)c(O)c4c3C2=O)NC(=O)/C(C)=C\C=C\[C@H](C)[C@H](O)[C@@H](C)[C@@H](O)[C@@H](C)[C@H](OC(C)=O)[C@@H]1C [RIFAMPIN]
pIC50 [2]: 7.10
MIC (Serratia marcescens): 32 µg/mL (≈ 38.9 µM)
MIC (Pseudomonas aeruginosa): 32 µg/mL (≈ 38.9 µM)
MIC (Enterococcus faecalis): 1 µg/mL (≈ 1.22 µM)
MIC (Bacillus spizizenii [3]): ≤ 0.125 µg/mL
MIC (Micrococcus luteus): ≤ 0.125 µg/mL
MIC (Candida albicans): ≥ 256 µg/mL
MIC (Escherichia coli): 8 µg/mL (≈ 9.72 µM)
MIC (Staphylococcus aureus): 0.5 µg/mL (≈ 0.608 µM)
zone of inhibition at 30 µg/disc (Bacillus spizizenii [1]): 25 mm

Cc1cc(O)c(C(=O)NCCCCCCC(=O)O)c(=O)o1
diameter of the inhibition zone (DIZ) (Bacillus spizizenii [1]): inactive

Cc1cc(O)c(C(=O)NCCCCCCC(=O)Nc2c3sscc-3[nH]c2=O)c(=O)o1
diameter of the inhibition zone (DIZ) (Bacillus spizizenii [1]): Active

Cc1cc(O)c(C(=O)CCCCCCC(=O)O)c(=O)o1
diameter of the inhibition zone (DIZ) (Bacillus spizizenii [1]): inactive

Cc1cc(O)c(C(=O)CCCCC(=O)Nc2c3sscc-3[nH]c2=O)c(=O)o1
pIC50 [2]: < 2.70
MIC (Serratia marcescens): 128 µg/mL (≈ 313 µM)
MIC (Pseudomonas aeruginosa): 64 µg/mL (≈ 157 µM)
MIC (Enterococcus faecalis): 16 µg/mL (≈ 39.2 µM)
MIC (Bacillus spizizenii [3]): 64 µg/mL (≈ 157 µM)
MIC (Micrococcus luteus): 8 µg/mL (≈ 19.6 µM)
MIC (Candida albicans): 128 µg/mL (≈ 313 µM)
MIC (Escherichia coli): 128 µg/mL (≈ 313 µM)
MIC (Staphylococcus aureus): 64 µg/mL (≈ 157 µM)
zone of inhibition at 30 µg/disc (Bacillus spizizenii [1]): 14 mm

Cc1cc(O)c(C(=O)CCCCCCCC(=O)N2CCCCC2)c(=O)o1
diameter of the inhibition zone (DIZ) (Bacillus spizizenii [1]): inactive

C=CCCCc1cc(O)c(C(=O)CCCCCCC(=O)O)c(=O)o1
diameter of the inhibition zone (DIZ) (Bacillus spizizenii [1]): inactive

CCCC/C(C)=C/C=C(\C)C(=O)c1c(O)cc(C(C)CC/C=C/NC(=O)OC)oc1=O (racemic)
diameter of the inhibition zone (DIZ) (Bacillus spizizenii [1]): Active
